TRPC4 inh = inhibitors of mouse TRPC4 channel, primary screen, Fluo4 calcium, HEK293 TRPC4beta/mu-opioid cells; Short transient receptor potential channel 4 (Mus musculus), Q9QUQ5; DAMGO-evoked Fluo4 calcium flux; hits give low values; B-score at 10 µM; 300,000 tested, 0.39% active; AID 2247, 2010;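 active means B-score over 3 SD under the library average, no early fluorescence shift, positive overall ratio signal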
Target sequence (Q9QUQ5 whole entry, looked up): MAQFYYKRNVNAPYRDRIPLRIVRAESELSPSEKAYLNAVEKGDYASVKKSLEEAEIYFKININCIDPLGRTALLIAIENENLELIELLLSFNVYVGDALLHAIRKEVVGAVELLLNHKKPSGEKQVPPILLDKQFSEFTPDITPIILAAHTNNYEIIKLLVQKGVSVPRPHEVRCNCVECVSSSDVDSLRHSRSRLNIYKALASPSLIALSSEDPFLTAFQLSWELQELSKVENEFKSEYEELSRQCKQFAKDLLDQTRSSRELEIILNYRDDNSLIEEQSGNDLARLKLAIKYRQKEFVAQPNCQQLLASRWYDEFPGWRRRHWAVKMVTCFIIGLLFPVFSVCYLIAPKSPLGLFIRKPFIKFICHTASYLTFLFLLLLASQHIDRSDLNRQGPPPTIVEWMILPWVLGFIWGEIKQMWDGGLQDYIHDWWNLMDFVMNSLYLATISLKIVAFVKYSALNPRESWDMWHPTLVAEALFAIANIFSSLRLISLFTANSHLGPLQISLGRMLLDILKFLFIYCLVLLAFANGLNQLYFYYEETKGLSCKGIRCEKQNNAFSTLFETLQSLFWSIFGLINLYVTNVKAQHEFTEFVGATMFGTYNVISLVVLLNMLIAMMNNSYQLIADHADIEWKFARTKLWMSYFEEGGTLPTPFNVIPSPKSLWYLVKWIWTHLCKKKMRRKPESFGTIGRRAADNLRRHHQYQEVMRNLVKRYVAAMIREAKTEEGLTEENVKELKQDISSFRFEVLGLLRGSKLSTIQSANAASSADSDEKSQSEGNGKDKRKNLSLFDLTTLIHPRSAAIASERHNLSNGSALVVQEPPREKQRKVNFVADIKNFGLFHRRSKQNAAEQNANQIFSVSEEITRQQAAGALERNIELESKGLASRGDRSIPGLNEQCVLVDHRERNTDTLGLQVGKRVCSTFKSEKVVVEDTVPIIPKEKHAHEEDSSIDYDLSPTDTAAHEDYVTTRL
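material = TRPC4beta/mu-opioid receptor HEK293 cell line | probe or stimulus = sequential submaximal and maximal DAMGO stimulation | compound dosing = one concentration per compound | measured by = Fluo4 Ca2+ flux fluorescence | evaluation = integrated fluorescence ratio relative to baseline, converted to per-well B score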
TRPC6 activator = mouse TRPC6 channel activators, primary screen, cell-based, HEK293, membrane potential dye | HEK293-TRPC6 membrane potential dye fluorescence; hits give high values | 310,000 tested, 0.13% active | B-score at 10 µM;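 active means B-score of the integrated fluorescence ratio above library mean plus 3 SD, and starting fluorescence ratio within library mean plus 5 SD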;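 further: higher score means more depolarization so channel activation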
TRPC6 inhibitor = mouse TRPC6 channel inhibitors, primary screen, cell-based, HEK293, membrane potential dye | ACh-evoked depolarization; hits give low values | B-score at 10 µM | 310,000 tested, 1.1% active | AID 2553, 2010;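 active means B-score under library mean minus 3 SD, initial fluorescence not abnormally high, positive integrated signal ratio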;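 further: B-score derived from integrated fluorescence ratio over the kinetic read; more negative B-score means stronger inhibition of depolarization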
TRPC4 act = activators of mouse TRPC4 channel, primary screen, Fluo4 calcium, HEK293 TRPC4beta/mu-opioid cells. B-score at 10 µM. Fluo4 calcium fluorescence; hits give high values. AID 2237, 2010. 310,000 tested, 0.49% active. Short transient receptor potential channel 4 (Mus musculus), Q9QUQ5;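 active means B-score above 5 SD of library B-scores, and initial fluorescence ratio not above library mean plus 5 SD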;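 further: positive B-score marks a calcium rise read as TRPC4 activation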
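Material: TRPC4beta and mu-opioid receptor HEK293 stable cells | Incubation: 45 min room-temperature Fluo4 loading, 110 s read | Detection: Kinetic Fluo4 calcium fluorescence | Measure: Integrated baseline-normalised fluorescence ratio, converted to per-well B score | Benchmarks: Low control buffer alone, high control maximal DAMGO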
TRPC4 potent = positive allosteric modulators of TRPC4, primary screen, cell-based, mouse TRPC4beta, HEK293 mu-opioid, Fluo-4 calcium. Short transient receptor potential channel 4 (Mus musculus), Q9QUQ5. DAMGO EC20, Fluo-4 Ca2+ flux; hits give high values. B-score at 10 µM. 310,000 tested, 0.42% active. AID 2227, 2009;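 active means B-score of calcium response area above 5 SD of library B-scores, with initial fluorescence ratio within 5 SD of library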;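 further: B-score of integrated fluorescence ratio over time as area under calcium response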
TRPC4 spec 2 = second selectivity test of TRPC6 inhibitors: effect on mouse TRPC4; inhibition, % at 10 µM; HEK293 TRPC4/MOR, membrane potential dye fluorescence; channel activated by saturating DAMGO dose; AID 2776; 920 tested, 42% active; shares compounds with TRPC6 inhibitor;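 active means compounds whose fluorescence signal differed from control wells by over 3 SD, either direction, in both duplicate plates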
TRPC4 spec = mouse TRPC4 modulation by TRPC6 hits, confirmation, selectivity assay for TRPC6 inhibitor project, cell-based, HEK293 TRPC4/mu-opioid, membrane potential dye; shares compounds with TRPC6 inhibitor; activity change, negative = inhibition, % at 10 µM; 920 tested, 61% active; membrane potential fluorescence; AID 2777, 2010;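 active means rise or fall in signal beyond 3 SD of buffer-only wells in both replicate plates, either sign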;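 further: integrated kinetic ratio of fluorescence range over baseline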
HEK293 MPD ctr 2-1 = nonspecific membrane potential effects, parental HEK293, confirmation, counter-screen for TRPC6 inhibitor project, cell-based, second counter screen | 920 tested, 31% active | shares compounds with TRPC6 inhibitor | AID 2779, 2010 | parental HEK293 membrane potential dye fluorescence; maximal acetylcholine challenge after compound addition | signal change vs control, % at 10 µM;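 active means membrane potential signal moving either way by over 3 SD of the maximum-effect control, in both duplicate plates, meaning non-specific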
HEK293 MPD ctr-1 = membrane potential modulation in parental HEK293, confirmation, counter-screen for TRPC6 inhibitor project, cell-based | shares compounds with TRPC6 inhibitor | parental HEK293 membrane potential dye fluorescence | membrane potential signal change, % at 10 µM | 920 tested, 60% active | AID 2780, 2010;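 active means membrane potential signal shifting up or down by more than 3 SD of buffer-only wells, on both duplicate plates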
HEK293 MPD ctr-2 = parental HEK293 membrane potential modulation, confirmation, counter-screen for TRPC6 modulator project, cell-based | shares compounds with TRPC6 inhibitor | membrane potential dye fluorescence | membrane potential signal change, % at 10 µM | 2,400 tested, 51% active;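 active means membrane potential signal moves up or down beyond 5 SD from buffer-only wells, on both duplicate plates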
HEK293 MPD ctr 2-2 = second check of TRPC6 modulator effects in parental HEK293 cells; shares compounds with TRPC6 inhibitor; membrane potential dye fluorescence; after compound, maximal acetylcholine stimulation; inhibition, % at 10 µM; 2,400 tested, 14% active; AID 488926;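 active means membrane potential signal drops by more than 5 SD from the mean control signal, in both duplicate plates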;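 further: plate controls were acetylcholine ECmax control wells for no effect and buffer only wells for full effect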
TRPC4/MOR mod = TRPC4 modulation by TRPC6 hit compounds, confirmation, selectivity assay for TRPC6 modulator project, cell-based, HEK293 TRPC4/mu-opioid, membrane potential dye, mouse; shares compounds with TRPC6 inhibitor; percent change from control (negative = decrease, positive = increase), % at 10 µM; 2,400 tested, 69% active; AID 488927, 2010; membrane potential fluorescence;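 active means membrane potential signal moved up or down beyond 5 SD of buffer control wells, in both duplicate plates, actives on both sides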;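 further: plate controls were assay buffer wells for no effect and DAMGO maximal-effect wells for full effect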
TRPC4 ctr inh 2 = second check of whether TRPC6 modulators also affect mouse TRPC4 | inhibition, % at 10 µM | AID 488928 | 2,400 tested, 55% active | shares compounds with TRPC6 inhibitor | HEK293 TRPC4/mu-opioid, membrane potential dye fluorescence; stimulated with maximal-effect DAMGO;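 active means drop in membrane potential signal beyond 5 SD of the control wells in both duplicate plates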;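 further: TRPC4 counter screen for TRPC6 hits run under conditions tuned for TRPC6 not TRPC4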
TRPC6 inh conf = mouse TRPC6 channel inhibitors, confirmation, HEK293 cells, membrane potential dye, duplicate. inhibition, % at 10 µM. shares compounds with TRPC6 inhibitor. 3,300 tested, 43% active. ACh-evoked depolarization;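 active means fluorescence ratio falls more than 5 SD below the full-stimulation control mean, in both duplicate runs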;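 further: integrated fluorescence ratio of peak minus minimum over baseline after agonist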
TRPC6 act confirm = mouse TRPC6 channel activators, confirmation, HEK293 cells, membrane potential dye, duplicate. shares compounds with TRPC6 inhibitor. 2,800 tested, 11% active. HEK293-TRPC6 membrane potential dye fluorescence, FDSS. AID 488961, 2010. activation, % at 10 µM;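 active means ratio signal rise beyond 5 SD above unstimulated control wells' mean, seen in both duplicate runs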;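 further: plate controls were buffer EC0 wells for no effect and acetylcholine ECmax response for full effect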
Active calls of the source: *; i = inactive; x = not tested or not shown; + = active, no number. Only some compounds are listed: those with a hit (about 2.3% of all), similar ones and a draw of the others.

SMILES	TRPC4 inh	TRPC6 activator	TRPC6 inhibitor	TRPC4 act	TRPC4 potent	HEK293 MPD ctr-2	HEK293 MPD ctr 2-2	TRPC4/MOR mod	TRPC4 ctr inh 2	TRPC6 inh conf	TRPC6 act confirm	others
COc1cc(-c2n[nH]c(=S)n2-c2cc(C(F)(F)F)ccc2Cl)cc(OC)c1OC	i	i	i	i	i	x	x	x	x	x	x
O=C(O)c1cc(Br)ccc1NS(=O)(=O)c1cccc2nsnc12	i	12.8*	i	i	i	i	i	15.5%*	i	i	33.5%*
N#CCCN(CCC#N)C(=O)c1ccc(Cl)cc1	i	i	-14*	i	i	i	i	i	i	i	i
COc1ccc(-c2nc(C(=O)NCCCN3CCOCC3)cc3c2[nH]c2ccccc23)cc1OC	i	i	-5.59*	i	i	i	i	-17.5%*	67.0%*	45.5%*	i
CCN(CC)S(=O)(=O)c1cccc(NC(=O)C2CC(=O)N(c3ccc4c(c3)OCCO4)C2)c1 (stereo not given)	i	i	i	i	i	x	x	x	x	x	x
Nc1nc(Nc2ccccc2F)nc(NCCO)c1[N+](=O)[O-]	i	i	i	i	i	x	x	x	x	x	x
CCOC(=O)c1nc2cc3n(c(CC(C)C)c-2c1C)CC(C)=C3C	i	i	-6.41*	i	i	-87.0%*	69.0%*	-20.0%*	54.0%*	49.0%*	i
Cc1ccc2c(c1)N(CCC(=O)NC1CCCCC1C)C(=O)CO2 (stereo not given)	i	i	i	i	i	x	x	x	x	x	x
COc1ccc(C)cc1NC(=O)C(NCC(O)c1ccccc1)c1ccccc1 (stereo not given)	i	i	i	i	i	x	x	x	x	x	x
Nc1ccc(C23CC4CC(CC(CO)(C4)C2)C3)cc1	i	i	i	i	i	x	x	x	x	x	x
C=CCc1c(C)c(C#N)c2nc3ccccc3n2c1NCCN(C)C	i	i	-5.44*	i	i	-116.5%*	i	-24.0%*	51.5%*	53.5%*	i
Cc1cc(N2CCN(c3ccc(F)cc3)CC2)nc2cc(O)ccc12	i	i	-6.27*	i	i	-60.5%*	i	-11.0%*	35.5%*	i	i
Clc1ccc2c(c1)C(N1CCNCC1)Cc1ccccc1S2 (stereo not given)	i	i	-5.44*	i	i	i	i	i	74.0%*	64.0%*	i
O=C(NCCN1CCOCC1)c1cnn2c(-c3ccccc3)cc(-c3ccccc3)nc12	i	i	-7.48*	i	i	x	x	x	x	i	i	TRPC4 spec 2=i;TRPC4 spec=i;HEK293 MPD ctr 2-1=i;HEK293 MPD ctr-1=-130.0%*
COc1ccc(S(=O)(=O)CCC(=O)NC2CCCCC2)cc1	i	i	-8.13*	i	i	x	x	x	x	i	i	TRPC4 spec 2=i;TRPC4 spec=i;HEK293 MPD ctr 2-1=i;HEK293 MPD ctr-1=i
Cc1ccc2c(nc3s/c(=C\c4ccc(-c5ccccc5C(=O)O)o4)c(=O)n32)c1C	-8*	77.5*	i	189*	i	+	i	408.5%*	i	i	592.5%*
COc1ccc(OCCSc2nnc(-c3ccc(OC)cc3)n2N)cc1	i	i	i	i	i	x	x	x	x	x	x
CCOC(=O)c1ccccc1NS(=O)(=O)c1cnn(CC)c1C	i	i	i	i	i	x	x	x	x	x	x
CCOC(=O)c1cn(CC#N)c2cc(F)c(F)cc2c1=O	i	i	i	i	i	x	x	x	x	x	x
CC1(CCc2ccccc2)NC(=O)N(CC(=O)Nc2ccc(S(N)(=O)=O)cc2)C1=O (stereo not given)	i	i	i	i	i	x	x	x	x	x	x
O=C(Nc1ccncc1)c1ccc(N2CCCC2=O)cc1	i	i	-7.07*	i	i	-237.5%*	i	-42.5%*	34.5%*	i	i
COc1ccc(C(=O)C2CCCN(Cc3cccn3-c3ccccn3)C2)cc1F (stereo not given)	i	i	-11.8*	i	i	x	x	x	x	106.9%*	i	TRPC4 spec 2=15.5%*;TRPC4 spec=i;HEK293 MPD ctr 2-1=21.0%*;HEK293 MPD ctr-1=-0.1%*
COc1ccc(NC(=S)N2CCC(NC(=O)c3ccc(F)cc3)CC2)cc1	i	i	i	i	i	x	x	x	x	x	x
COCC(C)OC(=O)C(C#N)c1nc2ccccc2nc1N1CCN(Cc2ccccc2)CC1 (stereo not given)	i	i	i	i	i	x	x	x	x	x	x
CCCCN1C(C(=O)Nc2ncccn2)=C(O)c2ccccc2S1(=O)=O	i	i	i	i	i	x	x	x	x	x	x
